Laboratory results published in ChEMBL document CHEMBL4261539, “18α-Glycyrrhetinic acid monoglucuronide as an anti-inflammatory agent through suppression of the NF-κB and MAPK signaling pathway” (Medchemcomm, 2017).
The source made the active and inactive calls. The calls are words filed in the database; no cut-off is given here.

Columns and labels:
[1] = tested on: RAW264.7; assay: Anti-inflammatory activity in mouse RAW264.7 cells assessed as inhibition of LPS-induced NO production at 40 uM preincubated for 2 hrs followed by LPS addition measured after 20 hrs by Griess assay relative to control; type: functional
Method in brief: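 Macrophages (RAW264.7) are pretreated 2 h with compound at 40 μM, then held with or without LPS (1 μg mL–1) for 20 h. Released NO is measured with Griess reagent. Results are means ± SD (n = 3) from at least three independent experiments.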

[2] = Cytotoxicity against mouse RAW264.7 cells assessed as cell viability at 40 uM after 24 hrs by MTT assay relative to control; type: cell-based; conditions: read-out: Activity
[3] = tested on: RAW264.7; assay: Anti-inflammatory activity in mouse RAW264.7 cells assessed as inhibition of LPS-induced IL-6 production at 10 to 40 uM preincubated for 2 hrs followed by LPS addition measured after 20 hrs by ELISA; type: functional, cell-based
Method in brief: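 RAW264.7 cells are pretreated 2 h with compound at 40 or 10 μM, then held with or without LPS (1 μg mL–1) for 20 h. Supernatant IL-6 is quantified by ELISA. Results are means ± SD (n = 3) of at least three independent experiments.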

[4] = tested on: RAW264.7; assay: Anti-inflammatory activity in mouse RAW264.7 cells assessed as inhibition of LPS-induced iNOS protein expression measured after 20 hrs by Western blot analysis; type: functional, cell-based
Method in brief: (§1)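 RAW264.7 cells are treated with graded concentrations of test article, then held with or without LPS (1 μg mL–1) for 20 h. iNOS and COX-2 protein are measured. The NF-κB inhibitor Bay 11-7082 (20 μM) serves as reference. Results are means ± SD (n = 3) of at least three independent experiments.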

[5] = tested on: RAW264.7; assay: Anti-inflammatory activity in mouse RAW264.7 cells assessed as inhibition of LPS-induced COX2 protein expression measured after 20 hrs by Western blot analysis; type: functional, cell-based; method in brief: as §1
[6] = molecular target: Transcription factor p65 (Mus musculus) (UniProt Q04207); assay: Inhibition of LPS-induced NF-kB p65 phosphorylation in mouse RAW264.7 cells at 10 to 30 uM after 30 mins by Western blot analysis; type: cell-based
Method in brief: (§2)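 RAW264.7 cells are exposed to 10–30 μM test article plus LPS (1 μg mL–1) for 30 min. Total and phosphorylated proteins are probed by western blot: NF-κB p65 and IκB, with Bay 11-7082 (20 μM) as reference, and JNK, ERK1/2 and p38 MAPK. Results are means ± SD (n = 3) from at least three independent experiments.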

[7] = molecular target: Transcription factor p65 (Mus musculus) (UniProt Q04207); assay: Inhibition of LPS-induced NF-kB p65 nuclear tanslocation in mouse RAW264.7 cells at 20 to 30 uM preincubated for 1 hr followed by LPS addition measured after 3 hrs by DAPI staining based immunofluorescence assay; type: cell-based
Method in brief: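 For p65 nuclear translocation, RAW264.7 cells are pretreated 1 h with test article, then stimulated with LPS (1 μg mL–1) for 3 h before immunofluorescence imaging.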

[8] = tested on: RAW264.7; assay: Inhibition of LPS-induced ERK phosphorylation in mouse RAW264.7 cells after 30 mins by Western blot analysis; type: cell-based; method in brief: as §2
[9] = tested on: Mus musculus; assay: Anti-inflammatory activity in C57BL6 mouse model of CCl4-induced hepatic fibrosis assessed as reduction in inflammatory cell infiltration in hepatic tissue at 100 to 200 mg/kg, ig administered 2 times per week for 4 weeks by H and E staining based assay; type: functional, organism-based
Method in brief: (§3)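 Male SPF C57BL6 mice (20 ± 2 g) are acclimatized at least one week at 22 ± 2 °C, 50% humidity, 12 h light/dark, with free food and water. CCl4 induces hepatic fibrosis. Groups are control, model, colchicine 0.1 mg kg–1, and test article at 100 or 200 mg kg–1. Liver sections are scored by light microscopy after H&E and Masson staining.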

[10] = tested on: Mus musculus; assay: Anti-inflammatory activity in C57BL6 mouse model of CCl4-induced hepatic fibrosis assessed as reduction in blue collagen fibers in hepatic tissue at 100 to 200 mg/kg, ig administered 2 times per week for 4 weeks by masson staining based assay; type: functional, organism-based; method in brief: as §3
[11] = tested on: Mus musculus; assay: Anti-inflammatory activity in C57BL6 mouse model of CCl4-induced hepatic fibrosis assessed as reduction in hepatic fibrosis at 100 to 200 mg/kg, ig administered 2 times per week for 4 weeks by H and E staining based assay; type: functional, organism-based; method in brief: as §3
[12] = Inhibition of LPS-induced IkBalpha phosphorylation in mouse RAW264.7 cells at 10 to 30 uM after 30 mins by Western blot analysis
[13] = tested on: Mus musculus; assay: Anti-inflammatory activity in C57BL6 mouse model of CCl4-induced hepatic fibrosis assessed as reduction in inflammatory cell infiltration in hepatic tissue at 0.1 mg/kg, ig administered 2 times per week for 4 weeks by H and E staining based assay; type: functional, organism-based
Method in brief: (§4)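 Male SPF C57BL6 mice (20 ± 2 g), acclimatized for at least one week under controlled temperature, humidity and light cycle. Hepatic fibrosis was induced with CCl4, with control and model groups run alongside. Liver tissue was H&E-stained and examined by light microscopy for inflammatory cell infiltration, hepatocyte degeneration and fibrosis.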

[14] = tested on: Mus musculus; assay: Anti-inflammatory activity in C57BL6 mouse model of CCl4-induced hepatic fibrosis assessed as reduction in blue collagen fibers in hepatic tissue at 0.1 mg/kg, ig administered 2 times per week for 4 weeks by masson staining based assay; type: functional, organism-based
Method in brief: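 Male SPF C57BL6 mice (20 ± 2 g), housed at 22 ± 2 °C and 50% humidity with a 12 h light/dark cycle, acclimatized for at least one week. CCl4-induced hepatic fibrosis model, groups compared with untreated control and CCl4 model groups. Liver sections were Masson-stained, and blue collagen fibers were scored by light microscopy.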

[15] = tested on: Mus musculus; assay: Anti-inflammatory activity in C57BL6 mouse model of CCl4-induced hepatic fibrosis assessed as reduction in hepatic fibrosis at 0.1 mg/kg, ig administered 2 times per week for 4 weeks by H and E staining based assay; type: functional, organism-based; method in brief: as §4

Sequence of Transcription factor p65 (Mus musculus) (Q04207 whole entry): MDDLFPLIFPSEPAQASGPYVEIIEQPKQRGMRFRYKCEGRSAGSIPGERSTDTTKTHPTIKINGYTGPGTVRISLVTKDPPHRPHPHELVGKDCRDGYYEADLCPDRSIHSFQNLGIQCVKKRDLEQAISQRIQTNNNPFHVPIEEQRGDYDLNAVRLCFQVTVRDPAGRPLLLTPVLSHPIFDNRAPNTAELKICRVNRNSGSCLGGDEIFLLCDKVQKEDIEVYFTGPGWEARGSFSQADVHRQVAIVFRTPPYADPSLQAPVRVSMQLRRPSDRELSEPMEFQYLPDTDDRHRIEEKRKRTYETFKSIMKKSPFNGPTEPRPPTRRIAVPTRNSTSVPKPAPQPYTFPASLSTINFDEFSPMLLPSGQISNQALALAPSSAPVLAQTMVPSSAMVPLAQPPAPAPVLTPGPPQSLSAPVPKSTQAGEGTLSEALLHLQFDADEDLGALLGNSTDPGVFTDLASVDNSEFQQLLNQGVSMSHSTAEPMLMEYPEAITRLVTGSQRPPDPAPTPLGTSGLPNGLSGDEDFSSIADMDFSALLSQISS

CC1(C)[C@@H](O)CC[C@]2(C)[C@H]3C(=O)C=C4[C@@H]5C[C@@](C)(C(=O)O)CC[C@]5(C)CC[C@@]4(C)[C@]3(C)CC[C@@H]12 [ENOXOLONE]
inhibition [1]: Active | viability at 24 h, 40 µM [2]: > 96% | inhibition [3]: Active

CC1(C)[C@@H](O[C@H]2O[C@H](C(=O)O)[C@@H](O)[C@H](O)[C@H]2O)CC[C@]2(C)[C@H]3C(=O)C=C4[C@@H]5C[C@@](C)(C(=O)O)CC[C@]5(C)CC[C@@]4(C)[C@]3(C)CC[C@@H]12
inhibition [1]: Active | viability at 24 h, 40 µM [2]: > 96% | inhibition [3]: Active

CC1(C)[C@@H](O[C@H]2O[C@H](C(=O)O)[C@@H](O)[C@H](O)[C@H]2O)CC[C@]2(C)[C@H]3C(=O)C=C4[C@H]5C[C@@](C)(C(=O)O)CC[C@]5(C)CC[C@@]4(C)[C@]3(C)CC[C@@H]12
inhibition at 40 µM [1]: > 70% | viability at 24 h, 40 µM [2]: > 96% | inhibition [3]: Active | inhibition [4]: Dose-dependent effect | inhibition [5]: Dose-dependent effect | inhibition [6]: Active | inhibition [7]: Active | inhibition [8]: Dose-dependent effect | Activity [9]: Active | Activity [10]: Active | Activity [11]: Active | inhibition [12]: Active

CC1(C)[C@@H](O[C@H]2O[C@H](C(=O)O)[C@@H](O)[C@H](O)[C@H]2O[C@@H]2O[C@H](C(=O)O)[C@@H](O)[C@H](O)[C@H]2O)CC[C@]2(C)[C@H]3C(=O)C=C4[C@H]5C[C@@](C)(C(=O)O)CC[C@]5(C)CC[C@@]4(C)[C@]3(C)CC[C@@H]12
inhibition [1]: Active | viability at 24 h, 40 µM [2]: > 96% | inhibition [3]: Active

CC1(C)[C@@H](O[C@H]2O[C@H](C(=O)O)[C@@H](O)[C@H](O)[C@H]2O[C@@H]2O[C@H](C(=O)O)[C@@H](O)[C@H](O)[C@H]2O)CC[C@]2(C)[C@H]3C(=O)C=C4[C@@H]5C[C@@](C)(C(=O)O)CC[C@]5(C)CC[C@@]4(C)[C@]3(C)CC[C@@H]12 [GLYCYRRHIZIN]
inhibition [1]: Active | viability at 24 h, 40 µM [2]: > 96% | inhibition [3]: Active

CC1(C)[C@@H](O)CC[C@]2(C)[C@H]3C(=O)C=C4[C@H]5C[C@@](C)(C(=O)O)CC[C@]5(C)CC[C@@]4(C)[C@]3(C)CC[C@@H]12 [18alpha-GLYCYRRHETINIC ACID]
inhibition [1]: Active | viability at 24 h, 40 µM [2]: > 96% | inhibition [3]: Active

COc1cc2c(c(OC)c1OC)-c1ccc(OC)c(=O)cc1[C@@H](NC(C)=O)CC2
Activity [13]: Active | Activity [14]: Active | Activity [15]: Active
